Experimental data: ChEMBL document CHEMBL4765345, “Design, synthesis, and biological evaluation of dual targeting inhibitors of histone deacetylase 6/8 and bromodomain BRPF1” (Eur J Med Chem, 2020)

Tests used:
[1] = system: HL-60; assay: Antiproliferative activity against human HL60 assessed as reduction in cell growth at 100 uM by CellTiter-non radioactive cell proliferation assay; format: functional
[2] = system: HL-60; assay: Antiproliferative activity against human HL60 assessed as reduction in cell growth at 1 uM by CellTiter-non radioactive cell proliferation assay; format: functional
[3] = system: THP-1; assay: Antiproliferative activity against human THP-1 assessed as reduction in cell growth at 20 uM by CellTiter-non radioactive cell proliferation assay; format: functional
[4] = system: THP-1; assay: Antiproliferative activity against human THP-1 assessed as reduction in cell growth at 1 uM by CellTiter-non radioactive cell proliferation assay; format: functional
[5] = system: THP-1; assay: Antiproliferative activity against human THP-1 assessed as reduction in cell growth at 100 uM by CellTiter-non radioactive cell proliferation assay; format: functional
[6] = system: HL-60; assay: Antiproliferative activity against human HL60 assessed as reduction in cell growth at 20 uM by CellTiter-non radioactive cell proliferation assay; format: functional
[7] = molecular target: T1, Histone deacetylase 8 (Homo sapiens, UniProt Q9BY41); assay: Inhibition of human recombinant HDAC8 using H2N-Arg-His-Lys(Ac)-Lys(Ac)-AMC as substrate after 90 mins by fluorescence based micro plate assay
T1 sequence (Q9BY41 whole entry): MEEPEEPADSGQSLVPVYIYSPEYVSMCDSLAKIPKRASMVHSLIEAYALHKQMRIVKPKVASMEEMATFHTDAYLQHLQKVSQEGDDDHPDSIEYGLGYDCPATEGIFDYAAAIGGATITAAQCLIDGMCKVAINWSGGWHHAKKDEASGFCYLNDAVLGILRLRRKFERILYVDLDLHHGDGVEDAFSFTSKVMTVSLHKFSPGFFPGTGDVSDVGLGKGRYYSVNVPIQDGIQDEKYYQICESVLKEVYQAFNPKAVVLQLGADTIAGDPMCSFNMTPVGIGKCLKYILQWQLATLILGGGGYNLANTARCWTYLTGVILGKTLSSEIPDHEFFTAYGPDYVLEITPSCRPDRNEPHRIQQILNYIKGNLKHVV

[8] = molecular target: T2, Histone deacetylase 1 (Homo sapiens, UniProt Q13547); assay: Inhibition of recombinant human HDAC1 at 1 uM using Z-(Ac)Lys-AMC as substrate after 90 mins by fluorescence based micro plate assay
In short: (§1)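 Recombinant human HDAC1 or HDAC6 incubated 90 min at 37 °C with 10.5 μM ZMAL (Z-(Ac)Lys-AMC) and increasing inhibitor concentrations, using a homogeneous fluorescence assay. Fluorescence read at Ex 390/Em 460 nm.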

[9] = molecular target: T2, Histone deacetylase 1; assay: Inhibition of recombinant human HDAC1 at 10 uM using Z-(Ac)Lys-AMC as substrate after 90 mins by fluorescence based micro plate assay; in short: as §1
[10] = system: HL-60; assay: Antiproliferative activity against human HL60 assessed as reduction in cell growth at 4 uM by CellTiter-non radioactive cell proliferation assay; format: functional
In short: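 HL60 cells plated at 5000 per well and given inhibitor or DMSO vehicle immediately. Compounds diluted from 200x DMSO stocks; three replicates per concentration. Growth read by CellTiter 96 Aqueous (MTS) assay. GI50 is the concentration cutting metabolically active cells by 50% versus DMSO control, taken from absorbance against log concentration.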

[11] = molecular target: T3, Protein deacetylase HDAC6 (Homo sapiens) (UniProt Q9UBN7); assay: Inhibition of recombinant human HDAC6 at 10 uM using Z-(Ac)Lys-AMC as substrate after 90 mins by fluorescence based micro plate assay; in short: as §1
T3 sequence (whole entry): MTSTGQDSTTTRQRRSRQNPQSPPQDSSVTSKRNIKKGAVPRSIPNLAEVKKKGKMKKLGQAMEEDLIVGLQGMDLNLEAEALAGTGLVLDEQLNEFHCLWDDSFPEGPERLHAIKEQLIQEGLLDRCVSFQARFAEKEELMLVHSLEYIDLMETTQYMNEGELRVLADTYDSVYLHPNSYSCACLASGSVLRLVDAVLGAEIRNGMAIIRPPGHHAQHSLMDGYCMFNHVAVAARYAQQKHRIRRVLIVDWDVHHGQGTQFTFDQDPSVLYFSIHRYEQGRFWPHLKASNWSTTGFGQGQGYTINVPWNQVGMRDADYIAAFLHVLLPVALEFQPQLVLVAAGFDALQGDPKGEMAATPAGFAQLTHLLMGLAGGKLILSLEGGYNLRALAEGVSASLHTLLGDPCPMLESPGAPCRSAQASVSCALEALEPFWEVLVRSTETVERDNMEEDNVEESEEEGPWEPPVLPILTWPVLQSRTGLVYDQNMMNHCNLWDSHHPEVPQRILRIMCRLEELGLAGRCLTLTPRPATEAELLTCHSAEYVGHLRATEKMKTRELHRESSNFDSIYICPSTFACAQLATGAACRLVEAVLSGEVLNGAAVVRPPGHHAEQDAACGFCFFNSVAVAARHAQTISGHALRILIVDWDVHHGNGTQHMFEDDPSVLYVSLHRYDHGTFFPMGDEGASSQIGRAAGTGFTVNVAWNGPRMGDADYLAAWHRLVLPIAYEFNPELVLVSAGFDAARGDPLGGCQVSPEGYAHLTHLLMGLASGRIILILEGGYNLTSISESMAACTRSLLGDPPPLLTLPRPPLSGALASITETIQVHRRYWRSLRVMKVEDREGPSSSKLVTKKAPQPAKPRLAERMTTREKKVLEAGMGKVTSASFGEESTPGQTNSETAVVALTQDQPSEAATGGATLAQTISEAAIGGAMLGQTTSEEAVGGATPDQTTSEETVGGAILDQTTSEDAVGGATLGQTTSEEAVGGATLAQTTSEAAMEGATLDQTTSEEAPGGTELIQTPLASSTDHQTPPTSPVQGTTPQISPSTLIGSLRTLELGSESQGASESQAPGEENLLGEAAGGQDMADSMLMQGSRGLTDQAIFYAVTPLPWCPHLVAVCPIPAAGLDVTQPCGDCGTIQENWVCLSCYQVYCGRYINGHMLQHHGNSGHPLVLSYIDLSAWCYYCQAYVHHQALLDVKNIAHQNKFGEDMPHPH

[12] = molecular target: T3, Protein deacetylase HDAC6 (Homo sapiens); assay: Inhibition of recombinant human HDAC6 at 1 uM using Z-(Ac)Lys-AMC as substrate after 90 mins by fluorescence based micro plate assay; in short: as §1
[13] = system: THP-1; assay: Antiproliferative activity against human THP-1 assessed as reduction in cell growth at 4 uM by CellTiter-non radioactive cell proliferation assay; format: functional
[14] = molecular target: T4, Peregrin (Homo sapiens, UniProt P55201); assay: Binding affinity to BRPF1 (unknown origin) by Isothermal titration calorimetry; details: read-out: Kd
T4 sequence (P55201 whole entry): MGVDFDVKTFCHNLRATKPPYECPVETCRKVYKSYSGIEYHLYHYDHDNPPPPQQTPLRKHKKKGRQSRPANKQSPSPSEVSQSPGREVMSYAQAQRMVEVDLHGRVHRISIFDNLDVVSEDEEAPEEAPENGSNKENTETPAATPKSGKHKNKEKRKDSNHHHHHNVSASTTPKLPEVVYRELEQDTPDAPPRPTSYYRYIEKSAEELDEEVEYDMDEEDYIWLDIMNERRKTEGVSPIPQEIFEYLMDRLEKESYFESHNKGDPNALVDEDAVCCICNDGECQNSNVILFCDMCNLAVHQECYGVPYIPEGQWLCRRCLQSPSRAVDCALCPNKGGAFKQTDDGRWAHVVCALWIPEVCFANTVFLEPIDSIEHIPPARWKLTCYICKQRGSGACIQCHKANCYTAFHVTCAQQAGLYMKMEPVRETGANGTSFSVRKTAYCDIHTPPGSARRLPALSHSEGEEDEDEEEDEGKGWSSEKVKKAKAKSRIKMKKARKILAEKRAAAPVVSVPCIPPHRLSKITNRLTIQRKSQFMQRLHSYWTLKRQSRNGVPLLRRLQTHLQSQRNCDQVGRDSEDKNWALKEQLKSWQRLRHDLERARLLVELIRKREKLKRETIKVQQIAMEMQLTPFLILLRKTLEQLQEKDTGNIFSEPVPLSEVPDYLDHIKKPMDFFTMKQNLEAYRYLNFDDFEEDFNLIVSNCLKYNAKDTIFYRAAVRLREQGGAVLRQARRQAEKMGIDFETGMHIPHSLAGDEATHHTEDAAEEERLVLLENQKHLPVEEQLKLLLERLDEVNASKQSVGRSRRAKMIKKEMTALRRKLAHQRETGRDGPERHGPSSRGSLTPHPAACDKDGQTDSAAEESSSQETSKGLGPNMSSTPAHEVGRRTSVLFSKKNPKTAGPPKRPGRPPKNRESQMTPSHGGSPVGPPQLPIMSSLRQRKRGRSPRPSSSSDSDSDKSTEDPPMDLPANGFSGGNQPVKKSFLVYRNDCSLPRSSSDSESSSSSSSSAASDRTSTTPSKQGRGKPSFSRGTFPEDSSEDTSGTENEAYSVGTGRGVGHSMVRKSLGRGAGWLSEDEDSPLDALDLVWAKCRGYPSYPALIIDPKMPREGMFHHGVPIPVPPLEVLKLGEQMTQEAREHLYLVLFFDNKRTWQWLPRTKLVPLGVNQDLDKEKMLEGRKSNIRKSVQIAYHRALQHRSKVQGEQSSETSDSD
In short: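 Isothermal titration calorimetry with recombinant BRPF1 (200–400 μM) in the injection syringe titrated into ligand (20–40 μM) in the sample cell. Kd was fitted from the titrations and reported with its P99 interval.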

[15] = molecular target: T5, Protein deacetylase HDAC6 (Homo sapiens, UniProt Q9UBN7); assay: Inhibition of recombinant human HDAC6 using Z-(Ac)Lys-AMC as substrate after 90 mins by fluorescence based micro plate assay; in short: as §1
T5 sequence (Q9UBN7 whole entry): T3 sequence (whole entry)

[16] = molecular target: T2, Histone deacetylase 1; assay: Inhibition of recombinant human HDAC1 using Z-(Ac)Lys-AMC as substrate after 90 mins by fluorescence based micro plate assay; in short: as §1

T2 sequence (Q13547 whole entry): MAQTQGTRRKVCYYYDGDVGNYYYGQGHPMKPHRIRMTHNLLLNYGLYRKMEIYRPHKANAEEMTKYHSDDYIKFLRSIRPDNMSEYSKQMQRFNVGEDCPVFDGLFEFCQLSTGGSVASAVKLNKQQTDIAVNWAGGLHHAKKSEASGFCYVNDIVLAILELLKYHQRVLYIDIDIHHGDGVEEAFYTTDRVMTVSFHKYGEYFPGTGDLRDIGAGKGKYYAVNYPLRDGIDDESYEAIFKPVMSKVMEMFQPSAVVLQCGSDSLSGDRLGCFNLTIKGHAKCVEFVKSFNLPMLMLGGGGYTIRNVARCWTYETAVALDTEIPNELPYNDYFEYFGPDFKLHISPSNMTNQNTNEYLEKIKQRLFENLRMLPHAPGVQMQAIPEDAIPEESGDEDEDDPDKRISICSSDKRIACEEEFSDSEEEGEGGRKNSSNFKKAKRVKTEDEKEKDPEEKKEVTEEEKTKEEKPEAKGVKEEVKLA

IC50 [7] [nM] | inhibition [8] [%] | inhibition [9] [%] | inhibition [11] [%] | inhibition [12] [%] | Kd [14] [nM] | IC50 [15] [nM] | IC50 [16] [nM] | SMILES | inhibition at 100 µM [1] [%] | inhibition at 1 µM [2] [%] | inhibition at 20 µM [3] [%] | inhibition at 1 µM [4] [%] | inhibition at 100 µM [5] [%] | inhibition at 20 µM [6] [%] | inhibition at 4 µM [10] [%] | inhibition at 4 µM [13] [%]
– | – | – | – | – | – | – | – | COc1ccc(C(=O)NOCc2ccccc2)cc1S(=O)(=O)Nc1ccc2c(c1)cc(C)c(=O)n2C | 13 | 2 | 20 | – | – | – | – | –
– | – | – | – | – | – | – | – | COC(=O)c1ccc(S(=O)(=O)Nc2ccc3c(c2)cc(C)c(=O)n3C)cc1 | 68 | 5 | 85 | 0 | 95 | 22 | – | –
113 | – | – | – | – | – | – | – | Cc1cc2cc(NC(=O)c3cc(C(=O)NO)ccc3Cl)ccc2n(C)c1=O | – | – | – | – | – | – | – | –
158 | 4 | 29 | 63 | 14 | – | – | – | COc1ccc(C(=O)NO)cc1CS(=O)(=O)Nc1ccc2c(c1)cc(C)c(=O)n2C | 0 | – | 0 | 0 | 0 | 0 | 0 | –
560 | 13 | 31 | 59 | 13 | 234 | – | – | Cc1cc2cc(NS(=O)(=O)c3cc(C(=O)NO)ccc3Cl)ccc2n(C)c1=O | 33 | – | 8 | – | 21 | 32 | 29 | 16
– | – | – | – | – | – | – | – | COC(=O)c1ccc(CS(=O)(=O)Nc2ccc3c(c2)cc(C)c(=O)n3C)cc1 | 78 | 15 | 9 | 0 | 93 | 14 | – | –
231 | 11 | 29 | 46 | 15 | 1580 | – | – | COc1cc(C(=O)NO)ccc1CS(=O)(=O)Nc1ccc2c(c1)cc(C)c(=O)n2C | 0 | – | 0 | – | – | 0 | 0 | –
908 | – | – | – | – | 175 | 344 | 797 | Cc1cc2cc(NS(=O)(=O)c3ccc(C(=O)NO)cc3)ccc2n(C)c1=O | 34 | 3 | – | 0 | 78 | 6 | – | –
3190 | – | 20 | 84 | 28 | – | – | – | Cc1cc2cc(NCc3cc(C(=O)NO)ccc3Cl)ccc2n(C)c1=O | – | – | – | – | – | – | – | –
65 | – | – | – | – | 857 | 709 | 6900 | COc1ccc(C(=O)NO)cc1C(=O)Nc1ccc2c(c1)cc(C)c(=O)n2C | – | – | – | – | – | – | – | –
555 | – | 31 | 68 | 40 | – | – | – | COc1ccc(C(=O)NO)cc1CNc1ccc2c(c1)cc(C)c(=O)n2C | – | – | – | – | – | – | – | –
– | – | – | – | – | – | – | – | COc1ccc(C(=O)NOCc2ccc(OC(C)=O)cc2)cc1S(=O)(=O)Nc1ccc2c(c1)cc(C)c(=O)n2C | 95 | 0 | 3 | – | 27 | 0 | – | –
465 | 2 | 26 | 33 | 3 | – | – | – | Cc1cc2cc(NS(=O)(=O)Cc3cccc(C(=O)NO)c3)ccc2n(C)c1=O | 0 | – | 0 | 0 | 0 | 0 | 0 | –
– | – | – | – | – | – | – | – | Cc1cc2cc(NS(=O)(=O)Cc3ccc(C(=O)NOCc4ccc(O)cc4)cc3)ccc2n(C)c1=O | – | – | 1 | 0 | 91 | – | – | –
